Results on seven molecules are retold here after ChEMBL document CHEMBL1759840, “2,3-Substituted quinoxalin-6-amine analogs as antiproliferatives: a structure-activity relationship study” (2011).

The subject of assay [1] is MDA-MB-231. In words: Induction of apoptosis in human MDA-MB-231 cells assessed as increase in caspase 3/7 activity at 20 uM after 1 hr by luminescence assay. It counts as functional, cell-based. Summed up:
(§1)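 Caspase 3/7 induction was followed over time, up to 72 h, in MDA-MB-231 and PC3 cells, with etoposide as positive control.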

For assay [2], the system named is MDA-MB-231. In words: Growth inhibition of human MDA-MB-231 cells at 20 uM after 72 hrs by alamar blue assay. The settings on record: for inhibition of growth at 20 µM: MDA-MB-231, 72 h, read-out: GI. The class given is functional. Put shortly:
(§2)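 Single-concentration screen at 20 μM with 72 h exposure across a panel of cancer lines: lung A549, pancreatic AsPC1, colon HT29, breast MDA-MB-231, prostate PC3, ovarian SKOV3 and bone U2OS. Growth inhibition read after 72 h.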
In general terms: The colour change of resazurin is a common sign of viable cells or microbes.

The test system of assay [3] is U2OS. In words: Growth inhibition of human U2OS cells after 72 hrs by alamar blue assay. The class given is functional.
In assay [4] the test system is HT-29. In words: Growth inhibition of human HT-29 cells after 72 hrs by alamar blue assay. It counts as functional. The settings on record: HT-29, 72 h.
The subject of assay [5] is PC-3. The experiment in a line: Growth inhibition of human PC3 cells at 20 uM after 72 hrs by alamar blue assay. To be noted: for inhibition of growth at 20 µM: PC-3, 72 h, read-out: GI. It counts as functional. Summed up:
as §2

For assay [6], the system named is SK-OV-3. The experiment in a line: Growth inhibition of human SKOV3 cells after 72 hrs by alamar blue assay. It counts as functional. To be noted: SK-OV-3, 72 h.
Assay [7] concerns HT-29. The experiment in a line: Growth inhibition of human HT-29 cells at 20 uM after 72 hrs by alamar blue assay. It counts as functional. To be noted: for inhibition of growth at 20 µM: HT-29, 72 h, read-out: GI. Put shortly: as §2
Assay [8] deals with HeLa. In words: Induction of apoptosis in human HeLa cells overexpressing Bad3SA assessed as PARP cleavage at 20 uM by Western blotting. It counts as functional, cell-based.
Assay [9] has as its system PC-3. The experiment in a line: Induction of apoptosis in human PC3 cells assessed as increase in caspase 3/7 activity at 20 uM after 1 hr by luminescence assay. It counts as functional, cell-based. Put shortly:
as §1

The subject of assay [10] is HeLa. In words: Induction of Mcl-1 dependent apoptosis in doxycycline-stimulated human HeLa cells assessed as condensed nuclei for 12 hrs using Hoechst dye. It counts as functional, cell-based.
Assay [11] relates to PC-3. In words: Growth inhibition of human PC3 cells after 72 hrs by alamar blue assay. The class given is functional. The settings on record: PC-3, 72 h.
The test system of assay [12] is HeLa. The experiment in a line: Induction of apoptosis in human HeLa cells overexpressing Bad3SA assessed as increase in caspase 3/7 activity at 20 uM after 1 hr by luminescence assay. It counts as functional, cell-based.
The subject of assay [13] is A549. In words: Growth inhibition of human A549 cells after 72 hrs by alamar blue assay. The settings on record: A549, 72 h. It counts as functional.
Assay [14] deals with MDA-MB-231. In words: Growth inhibition of human MDA-MB-231 cells after 72 hrs by alamar blue assay. It counts as functional. To be noted: MDA-MB-231, 72 h.
Assay [15] concerns U2OS. The experiment in a line: Growth inhibition of human U2OS cells at 20 uM after 72 hrs by alamar blue assay. The class given is functional. To be noted: for inhibition of growth at 20 µM: read-out: GI. Summed up: as §2
Assay [16] relates to SK-OV-3. In words: Growth inhibition of human SKOV3 cells at 20 uM after 72 hrs by alamar blue assay. The settings on record: for inhibition of growth at 20 µM: SK-OV-3, 72 h, read-out: GI. It counts as functional. Put shortly:
as §2

The subject of assay [17] is ASPC1. The experiment in a line: Growth inhibition of human AsPC1 cells at 20 uM after 72 hrs by alamar blue assay. It counts as functional. The settings on record: for inhibition of growth at 20 µM: ASPC1, 72 h, read-out: GI. Summed up: as §2
For assay [18], the system named is ASPC1. The experiment in a line: Growth inhibition of human AsPC1 cells after 72 hrs by alamar blue assay. The class given is functional. The settings on record: ASPC1, 72 h.
Assay [19] concerns A549. The experiment in a line: Growth inhibition of human A549 cells at 20 uM after 72 hrs by alamar blue assay. To be noted: for inhibition of growth at 20 µM: A549, 72 h, read-out: GI. The class given is functional. Summed up: as §2

Activity calls are given as the source filed them. The rule behind the calls is not given here.

As a reminder, the GI50 is the concentration at which growth is held to half of that of the control. High values mean lower sensitivity of the cells, low ones greater sensitivity of the cells. Consider `O=C(Nc1ccc(Br)cc1)Nc1ccc2nc(-c3ccco3)c(-c3ccco3)nc2c1`, for which the result in the assay on MDA-MB-231 [1], in the assay with HeLa [8], in the assay on PC-3 [9] and in the assay with HeLa [12] was Active. The inhibition of growth at 20 µM with MDA-MB-231 [2] is above 100%; in the assay on PC-3 [5] it was above 100%; in the assay with HT-29 [7] it was 88.6%; in the assay on U2OS [15], above 100%; in the assay on SK-OV-3 [16], 94.9%; in the assay with ASPC1 [17], above 100%. Besides, in the assay on A549 [19], the inhibition of growth at 20 µM was above 100%. In addition, the GI50 was found to be 10.8 µM in the assay on U2OS [3]; 12.1 µM in the assay on HT-29 [4]; 16.8 µM in the assay with SK-OV-3 [6]; 5.9 µM in the assay on PC-3 [11]; 6.4 µM in the assay with A549 [13]; 8.4 µM with MDA-MB-231 [14]. Moreover, growth in the assay on ASPC1 [18] was halved (GI50) at 17.3 µM. The Activity result with HeLa [10] is “Dose-dependent effect”.

On to `S=C(Nc1ccccc1)Nc1ccc2nc(-c3cccs3)c(-c3cccs3)nc2c1`, for which the “growth inhibition (GI)” value in the assay with MDA-MB-231 [2], in the assay on PC-3 [5], in the assay on HT-29 [7], in the assay with U2OS [15], with SK-OV-3 [16] and with ASPC1 [17] was “inactive” each time. The “growth inhibition (GI)” value in the assay on A549 [19] was “inactive”.

Consider `Cc1nc2ccc(NC(=O)NN3CCC(Cc4ccccc4)CC3)cc2nc1C`, for which the inhibition of growth at 20 µM worked out at 12.4% in the assay on MDA-MB-231 [2]; 30.6% in the assay on PC-3 [5]; 16.3% in the assay with HT-29 [7]; 33.5% in the assay with U2OS [15]; 8.9% with SK-OV-3 [16]; 40.3% with A549 [19]. Besides, the “growth inhibition (GI)” value in the assay on ASPC1 [17] was “inactive”.

For the molecule `Cc1ccc(S(=O)(=O)c2c(N)ccc3nc(C)c(C)nc23)cc1`, the “growth inhibition (GI)” value in the assay with MDA-MB-231 [2], with PC-3 [5], with HT-29 [7], in the assay with U2OS [15], in the assay with SK-OV-3 [16] and in the assay on ASPC1 [17] was “inactive” each time. Moreover, in the assay with A549 [19], the “growth inhibition (GI)” value was “inactive”.

Take `O=[N+]([O-])c1ccc(NC(=S)Nc2ccc3nc(-c4ccccc4)c(-c4ccccc4)nc3c2)cc1`: the inhibition of growth at 20 µM in the assay with MDA-MB-231 [2] worked out at 72.6%; in the assay with PC-3 [5], 81%; with HT-29 [7], 81.2%; with U2OS [15], 76.1%; with SK-OV-3 [16] it was 55.8%; with ASPC1 [17], 55.5%. The inhibition of growth at 20 µM in the assay on A549 [19] worked out at 16.6%.

On to `O=C(Nc1ccc2nc(-c3ccco3)c(-c3ccco3)nc2c1)NN1CCC(Cc2ccccc2)CC1`, for which the inhibition of growth at 20 µM is 90.8% with MDA-MB-231 [2]; above 100% with PC-3 [5]; 55.2% in the assay on HT-29 [7]; 80.3% with U2OS [15]; 47.6% in the assay on SK-OV-3 [16]; above 100% in the assay on ASPC1 [17]. In addition, the inhibition of growth at 20 µM in the assay on A549 [19] came to 93.1%.

For the molecule `S=C(Nc1ccccc1)Nc1ccc2nc(-c3ccccc3)c(-c3ccccc3)nc2c1`, the “growth inhibition (GI)” value with MDA-MB-231 [2], in the assay with PC-3 [5], in the assay on HT-29 [7], in the assay with U2OS [15], with SK-OV-3 [16] and with ASPC1 [17] was “inactive” throughout. In the assay with A549 [19], the “growth inhibition (GI)” value is “inactive”.
